Experimental data from ChEMBL document CHEMBL1153726, “Synthesis and anticancer activity of sclerophytin-inspired hydroisobenzofurans” (Bioorg Med Chem Lett, 2009).

Columns and labels:
Assay type in all cases: functional
MOLT-4 [1] = assay: Growth inhibition of human MOLT4 cells at 10 nM after 96 hrs by MTT assay; design: scale not given: the % may be the effect or the level left
SNB-19 = assay: Growth inhibition of human SNB19 cells at 10 uM after 96 hrs by MTT assay; design: scale not given: the % may be the effect or the level left
OVCAR-8 [2] = assay: Growth inhibition of human OVCAR8 cells at 100 nM after 96 hrs by MTT assay; design: scale not given: the % may be the effect or the level left
BT-549 = assay: Growth inhibition of human BT549 cells at 1 nM after 96 hrs by MTT assay; design: scale not given: the % may be the effect or the level left
MDA-MB-468 [3] = assay: Growth inhibition of human MDA-MB-468 cells at 10 uM after 96 hrs by MTT assay; design: scale not given: the % may be the effect or the level left
SNB-75 [4] = assay: Growth inhibition of human SNB75 cells at 1 uM after 96 hrs by MTT assay; design: scale not given: the % may be the effect or the level left
OVCAR-5 = assay: Growth inhibition of human OVCAR5 cells after 96 hrs by MTT assay; details: OVCAR-5, 96 h
Summary of the method: (§1)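 Tested in the NCI 60-cell-line panel in five-dose format; GI50 and LC50 values reported for each cell line.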

KM12 = assay: Growth inhibition of human KM12 cells at 10 uM after 96 hrs by MTT assay; design: scale not given: the % may be the effect or the level left
A549 [5] = assay: Growth inhibition of human A549 cells at 10 nM after 96 hrs by MTT assay; design: scale not given: the % may be the effect or the level left
SNB-75 [6] = assay: Growth inhibition of human SNB75 cells at 1 nM after 96 hrs by MTT assay; design: scale not given: the % may be the effect or the level left
SN12C = assay: Growth inhibition of human SN12C cells at 1 nM after 96 hrs by MTT assay; design: scale not given: the % may be the effect or the level left
[7] = Growth inhibition of human Hs 578T cells at 10 nM after 96 hrs by MTT assay; design: scale not given: the % may be the effect or the level left
HT-29 = assay: Growth inhibition of human HT-29 cells at 1 nM after 96 hrs by MTT assay; design: scale not given: the % may be the effect or the level left
MDA-MB-231 = assay: Growth inhibition of human MDA-MB-231 cells at 10 uM after 96 hrs by MTT assay; design: scale not given: the % may be the effect or the level left
T47D = assay: Growth inhibition of human T47D cells at 10 nM after 96 hrs by MTT assay; design: scale not given: the % may be the effect or the level left
CAKI-1 = assay: Growth inhibition of human Caki1 cells at 1 uM after 96 hrs by MTT assay; design: scale not given: the % may be the effect or the level left
MDA-MB-468 [8] = assay: Growth inhibition of human MDA-MB-468 cells at 1 uM after 96 hrs by MTT assay; design: scale not given: the % may be the effect or the level left
SNB-75 [9] = assay: Growth inhibition of human SNB75 cells at 10 uM after 96 hrs by MTT assay; design: scale not given: the % may be the effect or the level left
UO-31 = assay: Growth inhibition of human UO31 cells at 10 nM after 96 hrs by MTT assay; design: scale not given: the % may be the effect or the level left
NCI-H23 = assay: Growth inhibition of human NCI-H23 cells after 96 hrs by MTT assay; details: NCI-H23, 96 h
Summary of the method: (§2)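 Run in the NCI 60 human tumour cell line panel as a five-dose assay. GI50 and LC50 were reported for each cell line.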

SF-268 [10] = assay: Growth inhibition of human SF268 cells at 10 uM after 96 hrs by MTT assay; design: scale not given: the % may be the effect or the level left
LOX IMVI = assay: Growth inhibition of human LOXIMVI cells at 1 uM after 96 hrs by MTT assay; design: scale not given: the % may be the effect or the level left
MOLT-4 [11] = assay: Growth inhibition of human MOLT4 cells at 1 nM after 96 hrs by MTT assay; design: scale not given: the % may be the effect or the level left
EKVX = assay: Growth inhibition of human EKVX cells at 1 nM after 96 hrs by MTT assay; design: scale not given: the % may be the effect or the level left
HOP-62 [12] = assay: Growth inhibition of human HOP62 cells at 1 nM after 96 hrs by MTT assay; design: scale not given: the % may be the effect or the level left
HL-60(TB) [13] = assay: Growth inhibition of human HL-60(TB) cells at 1 uM after 96 hrs by MTT assay; design: scale not given: the % may be the effect or the level left
SF-268 [14] = assay: Growth inhibition of human SF268 cells at 1 nM after 96 hrs by MTT assay; design: scale not given: the % may be the effect or the level left
OVCAR-4 = assay: Growth inhibition of human OVCAR4 cells at 100 nM after 96 hrs by MTT assay; design: scale not given: the % may be the effect or the level left
SF-268 [15] = assay: Growth inhibition of human SF268 cells at 100 nM after 96 hrs by MTT assay; design: scale not given: the % may be the effect or the level left
HOP-92 = assay: Growth inhibition of human HOP92 cells after 96 hrs by MTT assay; details: HOP-92, 96 h; summary of the method: as §2
UACC-62 = assay: Growth inhibition of human UACC62 cells at 10 nM after 96 hrs by MTT assay; design: scale not given: the % may be the effect or the level left
MOLT-4 [16] = assay: Growth inhibition of human MOLT4 cells at 10 uM after 96 hrs by MTT assay; design: scale not given: the % may be the effect or the level left
786-0 = assay: Growth inhibition of human 786-0 cells at 10 nM after 96 hrs by MTT assay; design: scale not given: the % may be the effect or the level left
HL-60(TB) [17] = assay: Growth inhibition of human HL-60(TB) cells at 10 uM after 96 hrs by MTT assay; design: scale not given: the % may be the effect or the level left
IGROV-1 = assay: Growth inhibition of human IGROV1 cells at 1 uM after 96 hrs by MTT assay; design: scale not given: the % may be the effect or the level left
DU-145 = assay: Growth inhibition of human DU145 cells at 1 nM after 96 hrs by MTT assay; design: scale not given: the % may be the effect or the level left
NCI-H460 = assay: Growth inhibition of human NCI-H460 cells at 10 nM after 96 hrs by MTT assay; design: scale not given: the % may be the effect or the level left
MCF7 = assay: Growth inhibition of human MCF7 cells at 1 nM after 96 hrs by MTT assay; design: scale not given: the % may be the effect or the level left
OVCAR-8 [18] = assay: Growth inhibition of human OVCAR8 cells at 1 nM after 96 hrs by MTT assay; design: scale not given: the % may be the effect or the level left
A549 [19] = assay: Growth inhibition of human A549 cells at 1 uM after 96 hrs by MTT assay; design: scale not given: the % may be the effect or the level left
RXF 393 = assay: Growth inhibition of human RXF393 cells after 96 hrs by MTT assay; details: RXF 393, 96 h; summary of the method: as §1
HOP-62 [20] = assay: Growth inhibition of human HOP62 cells at 100 nM after 96 hrs by MTT assay; design: scale not given: the % may be the effect or the level left
HOP-62 [21] = assay: Growth inhibition of human HOP62 cells after 96 hrs by MTT assay; details: HOP-62, 96 h; summary of the method: as §2
U-251 = assay: Growth inhibition of human U251 cells at 10 uM after 96 hrs by MTT assay; design: scale not given: the % may be the effect or the level left
[22] = read-out: Log10GI50 (converted)
[23] = read-out: Log10LC50 (converted)
[24] = read-out: LC50 (the source's name)

Question: Which results are given for `C=C(C)[C@H]1CC=C(C)C2=CO[C@@H](c3ccccc3F)[C@@H]21`?
Answer: Activity (MOLT-4 [1]): 100%; Activity (SNB-19): 82.9%; Activity (OVCAR-8 [2]): 93%; Activity (BT-549): 97%; Activity (MDA-MB-468 [3]): 102.71%; Activity (SNB-75 [4]): 35%; GI50 (OVCAR-5; read-out: GI50): 23.6 µM; LC50 (50% lethal concentration) (OVCAR-5; read-out: LC50): 72.3 µM; GI50 (OVCAR-5; [22]): 23.4 µM; LC50 (50% lethal concentration) (OVCAR-5; [23]): 72.4 µM; TGI (OVCAR-5; read-out: Log10TGI (converted)): 41.7 µM; TGI (OVCAR-5; read-out: TGI): 41.3 µM; Activity (KM12): 85.93%; Activity (A549 [5]): 89%; Activity (SNB-75 [6]): 85%; Activity (SN12C): 85%; Activity [7]: 83%; Activity (HT-29): 98%; Activity (MDA-MB-231): 101.47%; Activity (T47D): 89%; Activity (CAKI-1): 37%; Activity (MDA-MB-468 [8]): 11%; Activity (SNB-75 [9]): 80.72%; Activity (UO-31): 83%; GI50 (NCI-H23; read-out: GI50): 4.88 µM; CC50 (NCI-H23; [24]): 51.4 µM; GI50 (NCI-H23; [22]): 4.9 µM; CC50 (NCI-H23; [23]): 51.3 µM; TGI (NCI-H23; read-out: Log10TGI (converted)): 19.5 µM; TGI (NCI-H23; read-out: TGI): 19.4 µM; Activity (SF-268 [10]): 105.37%; Activity (LOX IMVI): 33%; Activity (MOLT-4 [11]): 106%; Activity (EKVX): 98%; Activity (HOP-62 [12]): 95%; Activity (HL-60(TB) [13]): -40%; Activity (SF-268 [14]): 91%; Activity (OVCAR-4): 76%; Activity (SF-268 [15]): 87%; GI50 (HOP-92; read-out: GI50): 0.552 µM; CC50 (HOP-92; [24]): 26.8 µM; GI50 (HOP-92; [22]): 0.55 µM; CC50 (HOP-92; [23]): 26.9 µM; TGI (HOP-92; read-out: Log10TGI (converted)): 5.75 µM; TGI (HOP-92; read-out: TGI): 5.76 µM; Activity (UACC-62): 81%; Activity (MOLT-4 [16]): 74.3%; Activity (786-0): 92%; Activity (HL-60(TB) [17]): 44.43%; Activity (IGROV-1): 56%; Activity (DU-145): 88%; Activity (NCI-H460): 97%; Activity (MCF7): 93%; Activity (OVCAR-8 [18]): 99%; Activity (A549 [19]): 38%; GI50 (RXF 393; read-out: GI50): 7 µM; CC50 (RXF 393; [24]): 64.7 µM; GI50 (RXF 393; [22]): 6.92 µM; CC50 (RXF 393; [23]): 64.6 µM; TGI (RXF 393; read-out: Log10TGI (converted)): 24 µM; TGI (RXF 393; read-out: TGI): 23.9 µM; Activity (HOP-62 [20]): 98%; GI50 (HOP-62 [21]; read-out: GI50): 10.1 µM; CC50 (HOP-62 [21]; [24]): 46.8 µM; GI50 (HOP-62 [21]; [22]): 10.2 µM; CC50 (HOP-62 [21]; [23]): 46.8 µM; TGI (HOP-62 [21]; read-out: Log10TGI (converted)): 21.9 µM; TGI (HOP-62 [21]; read-out: TGI): 21.8 µM; Activity (U-251): 97.35%
